Series [1] has as its system Mycobacterium tuberculosis. As to the kind of experiment: Antimycobacterial activity against XDR Mycobacterium tuberculosis isolate X_61 by two fold serial dilution based fluorescence assay. It is filed as functional. The method in brief: (§1)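 MGIT 960 (BACTEC) broth assay in 7H9 with 1% OADC and 0.05% Tween 80. Compounds are 10 mM DMSO stocks, two-fold serially diluted, final DMSO ≤1.2%, top concentration 10 µM. Tubes incubated at 37°C with growth units read daily. MIC99 is set against a 1% drug-free growth control tube.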

Series [2] has as its system Mycobacterium tuberculosis. Put plainly: Antimycobacterial activity against XDR Mycobacterium tuberculosis isolate X_3 at 10 uM by two fold serial dilution based fluorescence assay. The format is functional. The method in brief:
as §1

For series [3], the system named is Mycobacterium tuberculosis. Put plainly: Antimycobacterial activity against XDR Mycobacterium tuberculosis isolate TT149 at 10 uM by two fold serial dilution based fluorescence assay. The format is functional. The method in brief: as §1
The test system of series [4] is Mycobacterium tuberculosis. As to the kind of experiment: Antimycobacterial activity against Mycobacterium tuberculosis H37Rv by two fold serial dilution based fluorescence assay. It is filed as functional. The method in brief:
as §1

Series [5] concerns Mycobacterium tuberculosis. As to the kind of experiment: Antimycobacterial activity against XDR Mycobacterium tuberculosis isolate X_60 by two fold serial dilution based fluorescence assay. The format is functional. In short, it runs like this: as §1
The subject of another series is CHO. Put plainly: Cytotoxicity against CHO cells. It is filed as cell-based. The conditions noted are these: Cricetulus griseus.
A short description of series [6]: Cytotoxicity against human THP1 cells assessed as decrease in cell viability after 24 hrs by MTT assay. The following applies: THP-1 cells. It is filed as cell-based. The method in brief:
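THP-1 cells at 1.5 x 10^4/well are exposed to a range of compound concentrations for 24 h. MTT is then added for 4 h at 37°C, followed by solubilisation buffer for 30 min. A570 is read. Cytotoxicity % = 100 − [100 × (OD with drug/OD without drug)]. An IC20 cut-off is used to set concentrations for the macrophage work.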
Background: Tetrazolium dyes change colour on reduction, which living cells bring about.

Converted amounts (≈) assume the structure as drawn. The source made the active and inactive calls.

The term MIC99 denotes the lowest concentration that inhibits either 99% of growth or 99% of the strains tested, depending on the study. Read a low MIC99 as higher susceptibility. By IC50 is commonly meant the concentration needed to halve the response being measured. Take `O=C(NNCCCN1CCC(=C2c3ccccc3Sc3ccccc32)CC1)c1ccncc1`: the MIC99 was 2.5 µM (≈ 1.14 µg/mL) in series [1], 1.25 µM (≈ 0.571 µg/mL) in series [4] and more than 10 µM in series [5]. Also, the outcome in series [2] and in series [3] was inactive. In addition, in the series on CHO, the half-inhibitory concentration (IC50) amounted to 152 µM.
Regarding `O=C(NNCCCN1CCN(C(c2ccccc2)(c2ccccc2)c2ccccc2)CC1)c1ccncc1`, the MIC99 in series [1] was 2.5 µM (≈ 1.26 µg/mL); in series [4], 1.25 µM (≈ 0.632 µg/mL); in series [5], 2.5 µM (≈ 1.26 µg/mL). The outcome in series [2] and in series [3] was inactive. For the same molecule, the IC50 in the series on CHO amounted to 97.6 µM.
Regarding `O=C(NNCCCN1CCC(=C2c3ccccc3Sc3ccc(Cl)cc32)CC1)c1ccncc1`, the MIC99 in series [1] is 2.5 µM (≈ 1.23 µg/mL); in series [4], 0.625 µM (≈ 0.307 µg/mL); in series [5], more than 10 µM. The outcome in series [2] and in series [3] was inactive. For the same molecule, the half-inhibitory concentration (IC50) in the series with CHO came to 296 µM.
With `O=C(NNCCCN1CCN(C(c2ccccc2)c2ccccc2)CC1)c1ccncc1`, the MIC99 in series [1] is 5 µM (≈ 2.15 µg/mL); in series [4], 5 µM (≈ 2.15 µg/mL); in series [5], more than 10 µM. Besides, the outcome in series [2] and in series [3] was inactive. In addition, in the series with CHO, the half-maximal inhibitory concentration (IC50) came out at 48.1 µM.
One may read the IC20 as the concentration at which the effect reaches the 20% level. On to `O=C(NNCCCN1c2ccccc2Sc2ccc(Cl)cc21)c1ccccc1`, for which the concentration for an effect of 20% (IC20) at 24 h in series [6] is more than 100 µM. Besides, the outcome in series [2] and in series [3] was inactive. Besides, in series [4], the MIC99 is more than 10 µM.
Regarding `O=C(NNCCCN1CCN(C2c3ccccc3CCc3ccccc32)CC1)c1ccncc1`, the outcome in series [2] and in series [3] was inactive. The same molecule registered an MIC99 in series [4] of 5 µM (≈ 2.28 µg/mL).
Consider `O=C(NNCCCN1CCN(CC(O)(c2ccccc2)c2ccccc2)CC1)c1ccncc1`, for which the MIC99 in series [1] was 5 µM (≈ 2.3 µg/mL); in series [4], 1.25 µM (≈ 0.574 µg/mL); in series [5] it was more than 10 µM. Also, the outcome in series [2] and in series [3] was inactive. In addition, the IC50 in the series on CHO was found to be 174 µM.
Turning to `O=C(NNCCCN1c2ccccc2CCc2ccccc21)c1ccncc1`, the concentration for an effect of 20% (IC20) at 24 h in series [6] is more than 100 µM. For the same molecule, the outcome in series [2] and in series [3] was inactive. In series [4], this molecule gave an MIC99 of 1 µM (≈ 0.372 µg/mL).
Regarding `O=C(NNCCCN1c2ccccc2Sc2ccccc21)c1ccccc1`, the IC20 at 24 h in series [6] was more than 100 µM. Besides, the outcome in series [2] and in series [3] was inactive. For the same molecule, in series [4], the MIC99 is more than 10 µM.
Regarding `O=C(NNCCCN1CCC(=C2c3ccccc3C=Cc3ccccc32)CC1)c1ccncc1`, the MIC99 was 5 µM (≈ 2.25 µg/mL) in series [1], 1.25 µM (≈ 0.563 µg/mL) in series [4] and more than 10 µM in series [5]. Moreover, the result in series [2] and in series [3] was inactive. This molecule came in with a concentration for half-maximal inhibition (IC50) with CHO of 148 µM.
Regarding `O=C(NNCCCN1c2ccccc2Sc2ccccc21)c1ccncc1`, the IC20 at 24 h in series [6] is more than 100 µM. The result in series [2] and in series [3] was inactive. The MIC99 in series [4] was 1 µM (≈ 0.376 µg/mL).
Turning to `O=C(NNCCCNCCCN1c2ccccc2Sc2ccccc21)c1ccncc1`, the outcome in series [2] and in series [3] was inactive. Besides, the MIC99 in series [4] is 5 µM (≈ 2.17 µg/mL).
Consider `O=C(NNCCCN1CCC(N2c3ccccc3Sc3ccc(Cl)cc32)CC1)c1ccncc1`, for which the MIC99 in series [1] was more than 10 µM; in series [4] it was 1 µM (≈ 0.494 µg/mL); in series [5], more than 10 µM. Moreover, in series [6], the IC20 at 24 h is 2.2 µM. Also, the outcome in series [2] and in series [3] was inactive. In the series with CHO, the midpoint of inhibition, the IC50, lay at 37.4 µM.
For the molecule `CN(C)CCCN1c2ccccc2Sc2ccc(Cl)cc21` [CHLORPROMAZINE], the 20% effect concentration (IC20) at 24 h in series [6] stood at 4 µM.
Turning to `O=C(NNCCCN1c2ccccc2Sc2ccc(Cl)cc21)c1ccncc1`, in series [6], the IC20 at 24 h was 24.4 µM. In addition, the result in series [2] and in series [3] was inactive. In series [4], this molecule had an MIC99 of 0.25 µM (≈ 0.103 µg/mL).
Take `O=C(NNCCCN1CCC(N2c3ccccc3Sc3ccccc32)CC1)c1ccncc1`: the values for the MIC99 in series [1], in series [4] and in series [5] were 2.5 µM (≈ 1.15 µg/mL), 5 µM (≈ 2.3 µg/mL) and more than 10 µM, respectively. In addition, the result in series [2] and in series [3] was inactive. Further, half-maximal inhibition in the series on CHO (IC50) was put at 122 µM.
Turning to `NNC(=O)c1ccncc1` [ISONIAZID], the MIC99 in series [1] was 2.5 µM (≈ 0.343 µg/mL); in series [2] it was more than 10 µM; in series [3] it was more than 10 µM; in series [4] it was 0.73 µM (≈ 0.1 µg/mL); in series [5], more than 10 µM. The IC20 at 24 h in series [6] was more than 100 µM. This molecule yielded a half-maximal inhibitory concentration (IC50) in the series on CHO of more than 100 µM.
For `O=C(NNCCCNCCCN1c2ccccc2Sc2ccc(Cl)cc21)c1ccncc1`, the result in series [2] and in series [3] was inactive. The MIC99 in series [4] was 5 µM (≈ 2.34 µg/mL).

Source of the values: ChEMBL document CHEMBL4184228, “Reversed isoniazids: Design, synthesis and evaluation against Mycobacterium tuberculosis” (Bioorg Med Chem, 2018).
